In ChEMBL document CHEMBL4130355, “Development of a series of novel 4-anlinoquinazoline derivatives possessing quinazoline skeleton: Design, synthesis, EGFR kinase inhibitory efficacy, and evaluation of anticancer activities in vitro” (Eur J Med Chem, 2017):

What was measured:
HepG2 [1] = assay: Antiproliferative activity against human HepG2 cells at 0.1 uM after 72 hrs by MTT assay realtive to control; type: functional
Procedure, shortened: (§1)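 MTT assay in triplicate wells. Cells (2 × 10^3/well) were attached 24 h, then treated at 0.1, 1, 10, 50 or 100 µM for 24, 48 or 72 h. MTT added for 4 h, SDS solubilisation, absorbance at 570/650 nm. Inhibition = 1 − (OD treated − blank)/(OD control − blank). Reported as mean ± SD of three independent experiments.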

HepG2 [2] = assay: Cell cycle arrest in human HepG2 assessed as accumulation at G0/G1 phase at 2.5 uM after 48 hrs by propidium iodide-staining based flow cytometry (reference value: 69.40%); type: functional
Procedure, shortened: (§2)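 HepG2 cells at 5.0 × 10^5/well were grown 24 h, then treated at 0, 2.5, 5.0 or 10.0 µM for 48 h alongside medium-only wells. Cells fixed in 70% ice-cold ethanol for ≥24 h, treated with RNase A at 37 °C for 30 min, then stained with propidium iodide for 30 min at 4 °C in the dark. DNA content read by flow cytometry. Average of at least three experiments.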

A549 [3] = assay: Antiproliferative activity against human A549 cells at 50 uM after 48 hrs by MTT assay relative to control; type: functional; procedure, shortened: as §1
HepG2 [4] = assay: Induction of apoptosis in human HepG2 cells assessed as early apoptotic cells at 5 uM after 48 hrs by Annexin V-FITC/propidium iodide double staining-based flow cytometry (reference value: 8.7%); type: functional
A549 [5] = assay: Antiproliferative activity against human A549 cells after 48 hrs by MTT assay; type: functional, cell-based; details: A549, 48 h
Procedure, shortened: (§3)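 MTT read-out. Cells seeded at 2 × 10^3/well, attached 24 h at 37 °C in 5% CO2, then exposed to 0.1–100 µM for 24, 48 or 72 h. MTT for 4 h, formazan dissolved in 10% SDS/NH4Cl for 10 h, absorbance at 570 nm corrected at 650 nm. % inhibition computed against untreated and blank wells. IC50 is the mean of at least three independent experiments.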

HepG2 [6] = assay: Antiproliferative activity against human HepG2 cells at 100 uM after 24 hrs by MTT assay realtive to control; type: functional; procedure, shortened: as §1
A549 [7] = assay: Antiproliferative activity against human A549 cells at 100 uM after 72 hrs by MTT assay relative to control; type: functional; procedure, shortened: as §1
A549 [8] = assay: Antiproliferative activity against human A549 cells at 1 uM after 48 hrs by MTT assay relative to control; type: functional; procedure, shortened: as §1
HepG2 [9] = assay: Induction of apoptosis in human HepG2 cells assessed as caspase-3 activity at 2.5 uM after 48 hrs by colorimetric assay relative to control; type: functional
Procedure, shortened: (§4)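 After 48 h treatment, HepG2 were rinsed in ice-cold PBS and lysed 1–1.5 h on ice in buffer with 1% DTT. Lysate was spun at 10,000×g for 1 min at 4 °C; supernatant protein was measured by Bradford. Supernatant was mixed with 2× reaction buffer (1% DTT) plus caspase-3 chromogenic peptide substrate, held 4 h at 37 °C, and read at 405 nm.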

HepG2 [10] = assay: Cell cycle arrest in human HepG2 assessed as accumulation at S phase at 10 uM after 48 hrs by propidium iodide-staining based flow cytometry (reference value: 21.46%); type: functional; procedure, shortened: as §2
A549 [11] = assay: Antiproliferative activity against human A549 cells at 1 uM after 24 hrs by MTT assay relative to control; type: functional; procedure, shortened: as §1
HepG2 [12] = assay: Antiproliferative activity against human HepG2 cells at 1 uM after 72 hrs by MTT assay realtive to control; type: functional; procedure, shortened: as §1
HepG2 [13] = assay: Antiproliferative activity against human HepG2 cells at 10 uM after 72 hrs by MTT assay realtive to control; type: functional; procedure, shortened: as §1
HepG2 [14] = assay: Antiproliferative activity against human HepG2 cells after 72 hrs by MTT assay; type: functional, cell-based; details: HepG2, 72 h
HepG2 [15] = assay: Antiproliferative activity against human HepG2 cells at 0.1 uM after 24 hrs by MTT assay realtive to control; type: functional; procedure, shortened: as §1
HepG2 [16] = assay: Induction of apoptosis in human HepG2 cells assessed as viable cells at 2.5 uM after 48 hrs by Annexin V-FITC/propidium iodide double staining-based flow cytometry (reference value: 86.4%); type: functional; details: HepG2, 48 h, read-out: Activity
A549 [17] = assay: Antiproliferative activity against human A549 cells after 24 hrs by MTT assay; type: functional, cell-based; details: A549, 24 h; procedure, shortened: as §3
A549 [18] = assay: Antiproliferative activity against human A549 cells at 50 uM after 72 hrs by MTT assay relative to control; type: functional; procedure, shortened: as §1
HepG2 [19] = assay: Induction of apoptosis in human HepG2 cells assessed as caspase-3 activity at 10 uM after 48 hrs by colorimetric assay relative to control; type: functional; procedure, shortened: as §4
[20] = biological target: T1, Epidermal growth factor receptor (Homo sapiens, UniProt P00533); details: HEK293, at 1 µM
HepG2 [21] = assay: Induction of apoptosis in human HepG2 cells assessed as late apoptotic cells at 5 uM after 48 hrs by Annexin V-FITC/propidium iodide double staining-based flow cytometry (reference value: 4.3%); type: functional
DU-145 = assay: Antiproliferative activity against human DU145 cells after 72 hrs by MTT assay; type: functional, cell-based; details: DU-145, 72 h
[22] = biological target: T1, Epidermal growth factor receptor; type: cell-based, HEK293
A549 [23] = assay: Antiproliferative activity against human A549 cells at 10 uM after 48 hrs by MTT assay relative to control; type: functional; procedure, shortened: as §1
[24] = biological target: T1, Epidermal growth factor receptor; details: HEK293, at 0.0001 µM
HepG2 [25] = assay: Induction of apoptosis in human HepG2 cells assessed as late apoptotic cells at 10 uM after 48 hrs by Annexin V-FITC/propidium iodide double staining-based flow cytometry (reference value: 4.3%); type: functional
HepG2 [26] = assay: Cell cycle arrest in human HepG2 assessed as accumulation at G2/M phase at 2.5 uM after 48 hrs by propidium iodide-staining based flow cytometry (reference value: 9.13%); type: functional; procedure, shortened: as §2
HepG2 [27] = assay: Induction of apoptosis in human HepG2 cells assessed as caspase-3 activity at 20 uM after 48 hrs by colorimetric assay relative to control; type: functional; procedure, shortened: as §4
HepG2 [28] = assay: Induction of apoptosis in human HepG2 cells assessed as intracellular free Ca2+ levels at 10 uM after 48 hrs by FL1 channel/FACS analysis (reference value: 14.2%); type: functional
Procedure, shortened: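 HepG2 seeded at 5.0 × 10^5 cells/mL, 24 h at 37 °C in 5% CO2, then treated 48 h (2.5–20 µM). Harvested cells were washed in ice-cold PBS and loaded with 4 µM Fluo-3/AM for 30 min. After trypsinizing, they were washed twice and resuspended in HEPES, and fluorescence was measured in the FL-1 channel by flow cytometry. Values are averages of at least three independent experiments.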

HepG2 [29] = assay: Antiproliferative activity against human HepG2 cells at 50 uM after 72 hrs by MTT assay realtive to control; type: functional; procedure, shortened: as §1
[30] = Antiproliferative activity against human CCC-HPF1 cells after 72 hrs by MTT assay; type: ADME, cell-based; details: CCC-HPF-1, 72 h
A549 [31] = assay: Antiproliferative activity against human A549 cells after 72 hrs by MTT assay; type: functional, cell-based; details: A549, 72 h

T1 sequence (P00533 whole entry): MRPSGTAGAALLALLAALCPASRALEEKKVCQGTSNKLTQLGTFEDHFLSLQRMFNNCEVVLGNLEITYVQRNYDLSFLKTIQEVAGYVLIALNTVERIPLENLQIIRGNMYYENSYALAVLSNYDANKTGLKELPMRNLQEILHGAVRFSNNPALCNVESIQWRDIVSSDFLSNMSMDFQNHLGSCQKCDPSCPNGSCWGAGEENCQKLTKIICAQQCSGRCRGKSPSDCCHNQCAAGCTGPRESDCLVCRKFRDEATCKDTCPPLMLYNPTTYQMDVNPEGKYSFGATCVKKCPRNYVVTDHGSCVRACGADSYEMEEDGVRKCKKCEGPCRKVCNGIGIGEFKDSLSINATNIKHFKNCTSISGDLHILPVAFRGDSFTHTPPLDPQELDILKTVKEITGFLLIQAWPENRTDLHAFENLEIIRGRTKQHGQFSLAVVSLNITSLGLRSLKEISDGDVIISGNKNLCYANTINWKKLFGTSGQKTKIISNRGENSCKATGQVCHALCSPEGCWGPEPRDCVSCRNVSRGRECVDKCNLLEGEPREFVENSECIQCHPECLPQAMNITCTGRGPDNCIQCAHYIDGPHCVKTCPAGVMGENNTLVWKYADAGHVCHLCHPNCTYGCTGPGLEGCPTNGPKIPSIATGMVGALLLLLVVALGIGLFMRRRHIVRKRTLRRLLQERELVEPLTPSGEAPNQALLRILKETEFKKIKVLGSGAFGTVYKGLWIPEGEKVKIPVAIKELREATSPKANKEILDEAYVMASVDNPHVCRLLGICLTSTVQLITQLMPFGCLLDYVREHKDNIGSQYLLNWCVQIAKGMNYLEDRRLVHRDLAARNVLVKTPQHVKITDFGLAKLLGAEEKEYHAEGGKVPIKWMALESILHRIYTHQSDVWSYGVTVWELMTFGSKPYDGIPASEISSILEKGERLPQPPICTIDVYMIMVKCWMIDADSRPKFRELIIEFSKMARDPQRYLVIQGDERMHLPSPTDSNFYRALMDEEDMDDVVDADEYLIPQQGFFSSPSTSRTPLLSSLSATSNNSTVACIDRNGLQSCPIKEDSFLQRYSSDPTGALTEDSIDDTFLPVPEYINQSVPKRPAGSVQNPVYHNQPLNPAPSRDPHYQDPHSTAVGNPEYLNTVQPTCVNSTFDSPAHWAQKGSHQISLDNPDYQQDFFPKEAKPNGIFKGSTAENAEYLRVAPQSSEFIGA

IC50 (A549 [5]): 20.6 µM | IC50 (HepG2 [14]): 4.61 to 5.29 µM | IC50 (A549 [17]): 15 µM | inhibition [20]: 94.3% | IC50 (DU-145): 6.79 µM | IC50 [22]: 3.62 nM | inhibition [24]: 39.1% | IC50 (A549 [31]): 9.5 µM
Compound: COc1cc2c(Nc3ccc(C#N)cc3)ncnc2cc1OCCCN1CCC(c2ccccc2)CC1
Activity (HepG2 [1]): 7.4% | Activity (HepG2 [2]): 67.07% | Activity (A549 [3]): 75.5% | Activity (HepG2 [4]): 80.7% | Activity (HepG2 [6]): 101% | Activity (A549 [7]): 95.5% | Activity (A549 [8]): 2.9% | Activity (HepG2 [9]): 138% | Activity (HepG2 [10]): 29.72% | Activity (A549 [11]): 1.9% | Activity (HepG2 [12]): 13.7% | Activity (HepG2 [13]): 63.6% | Activity (HepG2 [15]): 4.4% | viability at 2.5 µM (HepG2 [16]): 47.5% | Activity (A549 [18]): 86.6% | Activity (HepG2 [19]): 198% | Activity (HepG2 [21]): 2% | Activity (A549 [23]): 13.5% | Activity (HepG2 [25]): 0.1% | Activity (HepG2 [26]): 10.49% | Activity (HepG2 [27]): 196% | Activity (HepG2 [28]): 48.9% | Activity (HepG2 [29]): 96.5% | IC50 [30]: 28 µM
